Assays:
[1] = target: T1, Integrin alpha-IIb/beta-3 (Homo sapiens, UniProt P05106+P08514); test: Antagonist activity at GP2b/GP3a receptor in human platelet rich plasma assessed as inhibition of ADP-induced platelet aggregation at 50 uM preincubated for 1 min followed by ADP addition by aggregometric method relative to control
Procedure, shortened: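 Human PRP from apheresis platelets, PPP from centrifugation at 3000r/min for 10 min used as reference. Compound in saline or 0.2% aqueous DMSO added to PRP, incubated 1 min, then ADP 20 μM (per table footnotes; methods list 10 μM) added. Light transmission aggregometry at 37°C, maximal aggregation vs PPP. Inhibition relative to control aggregation ratio. IC50 from at least four concentrations.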

[2] = target: T1, Integrin alpha-IIb/beta-3; test: Displacement of fibrinogen from human platelet GP2b/GP3a receptor after 2 hrs by ELISA
Procedure, shortened: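 Plates coated overnight at 4°C with fibrinogen 10 µg/ml in 0.1 M carbonate pH 9.5, blocked with 1% BSA. Purified human platelet GPIIb/IIIa (20 µg/ml) added with samples for 2 h in Tris/NaCl/CaCl2/Tween buffer pH 7.5. Bound receptor detected with anti-β3 antibody (1 h, 37°C) and alkaline phosphatase conjugate with pNPP, A405. BSA-only wells subtracted. Triplicate.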

Mus musculus [3] = test: Toxicity in ICR mouse assessed as bleeding time at 3 mg/kg, iv administered 30 mins prior to test by tail transection method; assay type: organism-based; settings: in vivo, 0.5 h
Procedure, shortened: (§1)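 ICR mice dosed 30 min before test, saline as control. Anesthetized with 5% chloral hydrate i.p., kept at 37°C on a heating pad. 3-mm tail tip cut off and tail immersed in 37°C saline. Time until bleeding stopped for more than 5 s recorded, accumulated within 20 min. n=6.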

Mus musculus [4] = test: Toxicity in ICR mouse assessed as bleeding time at 15 mg/kg, iv administered 30 mins prior to test by tail transection method; assay type: organism-based; settings: in vivo, 0.5 h; procedure, shortened: as §1
Mus musculus [5] = test: Toxicity in ICR mouse assessed as bleeding time at 30 mg/kg, iv administered 30 mins prior to test by tail transection method; assay type: organism-based; settings: in vivo, 0.5 h; procedure, shortened: as §1
Rattus norvegicus [6] = test: Anti-thrombotic activity in iv dosed Sprague-Dawley rat arterio-venous shunt thrombosis model assessed as reduction in thrombus weight pretreated for 15 mins followed by arteriovenous shunt thrombosis induction measured after 20 mins; assay type: functional, organism-based
Procedure, shortened: (§2)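 SD rats of both sexes, 180~220 g, dosed by tail vein injection. After 15 min, anesthetized with 10% chloral hydrate (3 ml/kg i.p.). Shunt catheter placed between left jugular vein and right common carotid artery, opened 20 min. Thrombus dried at 60°C for 20 min and weighed without the thread. n=6.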

Rattus norvegicus [7] = test: Anti-thrombotic activity in Sprague-Dawley rat arterio-venous shunt thrombosis model assessed as reduction in thrombus weight at 10 mg/kg, iv pretreated for 15 mins followed by arteriovenous shunt thrombosis induction measured after 20 mins relative to control; assay type: functional; design: scale not given: the % may be the effect or the level left; procedure, shortened: as §2

Row | Structure (SMILES) | inhibition [1] [%] | also measured
1 | O=C(O)C(Cc1c[nH]c2ccc(OCCCCC3CCNCC3)cc12)NS(=O)(=O)c1ccc(Br)cc1 (stereo not drawn) | 38.1 | 
2 | N=C(N)c1ccc(COc2ccc3cc(CC(NS(=O)(=O)c4ccccc4)C(=O)O)ccc3c2)cc1 (racemic) | > 99.5 | IC50 [2]: 1330 nM; inhibition [2]: Dose-dependent effect
3 | Cl.O=C(O)C(Cc1ccc2cc(OCCCN3CCNCC3)ccc2c1)NS(=O)(=O)c1ccccc1 (racemic) |  | IC50 [2]: 80 nM; inhibition [2]: Dose-dependent effect; Time (Mus musculus [3]): 6.72 min; Time (Mus musculus [4]): 8.63 min; Time (Mus musculus [5]): 9.28 min; Activity (Rattus norvegicus [6]): Dose-dependent effect; Activity (Rattus norvegicus [7]): 40%
4 | CCCC(=O)NC(Cc1ccc2cc(OCc3ccc(C(=N)N)cc3)ccc2c1)C(=O)O (racemic) | > 99.5 | 
5 | CCCCS(=O)(=O)NC(Cc1ccc2cc(OCc3ccc(C(=N)N)cc3)ccc2c1)C(=O)O (racemic) | > 99.5 | 
6 | COc1ccc(C(=O)NC(Cc2ccc3cc(OCc4ccc(C(=N)N)cc4)ccc3c2)C(=O)O)cc1 (racemic) | 32.4 | 
7 | COc1ccc(S(=O)(=O)NC(Cc2ccc3cc(OCc4ccc(C(=N)N)cc4)ccc3c2)C(=O)O)cc1 (racemic) | 21.5 | 
8 | Cc1ccc(S(=O)(=O)NC(Cc2ccc3cc(OCc4ccc(C(=N)N)cc4)ccc3c2)C(=O)O)cc1 (racemic) | > 99.5 | 
9 | N=C(N)c1ccc(COc2ccc3cc(CC(NC(=O)c4ccc(F)cc4)C(=O)O)ccc3c2)cc1 (racemic) | 23.3 | 
10 | N=C(N)c1ccc(COc2ccc3cc(CC(NC(=O)c4ccc([N+](=O)[O-])cc4)C(=O)O)ccc3c2)cc1 (racemic) | > 99.5 | 
11 | N=C(N)c1ccc(COc2ccc3cc(CC(NC(=O)c4cccc(F)c4)C(=O)O)ccc3c2)cc1 (racemic) | 49.7 | 
12 | N=C(N)c1ccc(COc2ccc3cc(CC(NC(=O)c4ccccc4)C(=O)O)ccc3c2)cc1 (racemic) | 49.4 | 
13 | N=C(N)c1ccc(COc2ccc3cc(CC(NS(=O)(=O)c4ccc(Br)cc4)C(=O)O)ccc3c2)cc1 (racemic) | 50.2 | 
14 | N=C(N)c1ccc(COc2ccc3cc(CC(NS(=O)(=O)c4ccc([N+](=O)[O-])cc4)C(=O)O)ccc3c2)cc1 (racemic) | 62.9 | 
15 | O=C(O)C(Cc1ccc2cc(OCC3CCNCC3)ccc2c1)NS(=O)(=O)c1ccc(Br)cc1 (racemic) | < 5 | 
16 | O=C(O)C(Cc1ccc2cc(OCCC3CCNCC3)ccc2c1)NS(=O)(=O)c1ccc(Br)cc1 (racemic) | < 5 | 
17 | O=C(O)C(Cc1ccc2cc(OCCCC3CCNCC3)ccc2c1)NS(=O)(=O)c1ccc(Br)cc1 (racemic) | < 5 | 
18 | O=C(O)C(Cc1ccc2cc(OCCCCN3CCNCC3)ccc2c1)NS(=O)(=O)c1ccc(Br)cc1 (racemic) | 91.2 | 
19 | O=C(O)C(Cc1ccc2cc(OCCCN3CCNCC3)ccc2c1)NS(=O)(=O)c1ccc(Br)cc1 (racemic) | 99.1 | 
20 | O=C(O)C(Cc1ccc2cc(OCCN3CCNCC3)ccc2c1)NS(=O)(=O)c1ccc(Br)cc1 (racemic) | 97.3 | 

From ChEMBL document CHEMBL3877256, “Design, synthesis and evaluation of novel 2-amino-3-(naphth-2-yl)propanoic acid derivatives as potent inhibitors of platelet aggregation” (Eur J Med Chem, 2017)
